Format in all cases: cell-based
Assay [1] has as its target Histone-lysine N-methyltransferase EZH2 (Mus musculus) (UniProt Q61188). Put plainly: Inhibition of EZH2 in mouse B16-F1 migrating cells assessed as fold change in H3K27me3-buffered regulated Ccdc126-mRNA expression at 3 uM measured by […] analysis relative to control cells. The method in brief: (§1)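 Confluent B16-F1 cells on fibronectin-coated plates, cultured at 37 °C and 7% CO2, were scratched at multiple sites to induce migration. They were then held 3 h in growth medium containing 3 µM GSK343, with the inhibitor added 3 h before lysis. Unscratched cells served as controls. Poly A mRNA was analysed by RNA-seq (n=3 GSK343, n=5 controls). Linear models removed batch effects, and buffered genes were those altered only under GSK343 (FDR <0.05, fold change >1.3).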

Assay [2] shares this target. Description: Inhibition of EZH2 in mouse B16-F1 migrating cells assessed as fold change in H3K27me3-independent regulated Ahnak-mRNA expression at 3 uM measured by […] analysis relative to control cells. The essentials:
(§2)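 Confluent B16-F1 cells on fibronectin-coated plates were scratched at multiple sites, washed once with DMEM and left to migrate 3 h in growth medium (37 °C, 7% CO2); unscratched cells served as control. GSK343 (3 µM) was added 3 h before lysis. Poly A mRNA was sequenced (RNA-seq), with 5 replicates for untreated and 3 for treated cells. Differential expression was called by linear model with batch correction, at FDR <0.05 and fold change ≥1.3.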

For assay [3] the target is unchanged. Put plainly: Inhibition of EZH2 in mouse B16-F1 migrating cells assessed as fold change in H3K27me3-buffered regulated Cntrob-mRNA expression at 3 uM measured by […] analysis relative to control cells. The essentials:
as §1

For assay [4] the target is unchanged. Put plainly: Inhibition of EZH2 in mouse B16-F1 migrating cells assessed as fold change in H3K27me3-buffered regulated 1810058I24Rik-mRNA expression at 3 uM measured by ChIP-seq analysis relative to control cells. The method in brief: as §1
Assay [5] shares this target. Description: Inhibition of EZH2 in mouse B16-F1 migrating cells assessed as fold change in H3K27me3-buffered regulated Map3k1-mRNA expression at 3 uM measured by […] analysis relative to control cells. The method in brief:
as §1

Assay [6] shares this target. Put plainly: Inhibition of EZH2 in mouse B16-F1 migrating cells assessed as fold change in H3K27me3-buffered regulated Ctxn1-mRNA expression at 3 uM measured by ChIP-seq analysis relative to control cells. The method in brief:
as §1

Assay [7] has the same target. Description: Inhibition of EZH2 in mouse B16-F1 migrating cells assessed as fold change in H3K27me3-dependent regulated Ccno-mRNA expression at 3 uM measured by ChIP-seq analysis relative to control cells. The method in brief: as §2
Assay [8] has the same target. Put plainly: Inhibition of EZH2 in mouse B16-F1 migrating cells assessed as fold change in H3K27me3-buffered regulated Sltm-mRNA expression at 3 uM measured by ChIP-seq analysis relative to control cells. The method in brief:
as §2

The target is the same in assay [9]. Description: Inhibition of EZH2 in mouse B16-F1 migrating cells assessed as fold change in H3K27me3-buffered regulated Fam184b-mRNA expression at 3 uM measured by […] analysis relative to control cells. The method in brief:
as §1

Assay [10] has the same target. Description: Inhibition of EZH2 in mouse B16-F1 migrating cells assessed as fold change in H3K27me3-buffered regulated Tcf7l1-mRNA expression at 3 uM measured by […] analysis relative to control cells. The essentials:
as §2

Assay [11] shares this target. Description: Inhibition of EZH2 in mouse B16-F1 migrating cells assessed as fold change in H3K27me3-buffered regulated Tet2-mRNA expression at 3 uM measured by ChIP-seq analysis relative to control cells. The method in brief:
as §2

Assay [12] shares this target. Description: Inhibition of EZH2 in mouse B16-F1 migrating cells assessed as fold change in H3K27me3-buffered regulated Vegfc-mRNA expression at 3 uM measured by […] analysis relative to control cells. The essentials: as §2
Assay [13] shares this target. Put plainly: Inhibition of EZH2 in mouse B16-F1 migrating cells assessed as fold change in H3K27me3-buffered regulated Dlg4-mRNA expression at 3 uM measured by ChIP-seq analysis relative to control cells. The essentials:
as §1

The target is the same in assay [14]. Description: Inhibition of EZH2 in mouse B16-F1 migrating cells assessed as fold change in H3K27me3-buffered regulated Rassf1-mRNA expression at 3 uM measured by […] analysis relative to control cells. The essentials:
as §1

The target of assay [15] is T1, RNA polymerase II (Mus musculus) (UniProt P08775+Q8CFI7+P97760+A0A3Q4L2S8+Q80UW8+P61219+P62488+Q923G2+P60898+O08740+Q63871+P62876). Description: Inhibition of RNA polymerase II in mouse B16-F1 migrating cells assessed as fold change in Mbtd1-RNA stability at 0.1 mM measured by ChIP-seq analysis relative to control cells.
In assay [16] the target is T1, RNA polymerase II (Mus musculus). Put plainly: Inhibition of RNA polymerase II in mouse B16-F1 migrating cells assessed as fold change in Nae1-RNA stability at 0.1 mM measured by ChIP-seq analysis relative to control cells.
The target is the same in assay [17]. Description: Inhibition of RNA polymerase II in mouse B16-F1 migrating cells assessed as fold change in Chd1-RNA stability at 0.1 mM measured by ChIP-seq analysis relative to control cells.
Assay [18] has the same target. Description: Inhibition of RNA polymerase II in mouse B16-F1 migrating cells assessed as fold change in Zfp966-RNA stability at 0.1 mM measured by […] analysis relative to control cells.
The target is the same in assay [19]. Description: Inhibition of RNA polymerase II in mouse B16-F1 migrating cells assessed as fold change in Dpy19l4-RNA stability at 0.1 mM measured by ChIP-seq analysis relative to control cells.
Assay [20] shares this target. Description: Inhibition of RNA polymerase II in mouse B16-F1 migrating cells assessed as fold change in Gulp1-RNA stability at 0.1 mM measured by ChIP-seq analysis relative to control cells.
Assay [21] has the same target. Put plainly: Inhibition of RNA polymerase II in mouse B16-F1 migrating cells assessed as fold change in Efcab7-RNA stability at 0.1 mM measured by ChIP-seq analysis relative to control cells.
The target is the same in assay [22]. Description: Inhibition of RNA polymerase II in mouse B16-F1 migrating cells assessed as fold change in Galk1-RNA stability at 0.1 mM measured by ChIP-seq analysis relative to control cells.
The target is the same in assay [23]. Put plainly: Inhibition of RNA polymerase II in mouse B16-F1 migrating cells assessed as fold change in Stx8-RNA stability at 0.1 mM measured by […] analysis relative to control cells.
The target is the same in assay [24]. Put plainly: Inhibition of RNA polymerase II in mouse B16-F1 migrating cells assessed as fold change in Abi1-RNA stability at 0.1 mM measured by […] analysis relative to control cells.
For assay [25] the target is unchanged. Put plainly: Inhibition of RNA polymerase II in mouse B16-F1 migrating cells assessed as fold change in Zfp280c-RNA stability at 0.1 mM measured by […] analysis relative to control cells.
The target is the same in assay [26]. Description: Inhibition of RNA polymerase II in mouse B16-F1 migrating cells assessed as fold change in Rassf2-RNA stability at 0.1 mM measured by […] analysis relative to control cells.

Sequence of Histone-lysine N-methyltransferase EZH2 (Mus musculus) (Q61188 whole entry): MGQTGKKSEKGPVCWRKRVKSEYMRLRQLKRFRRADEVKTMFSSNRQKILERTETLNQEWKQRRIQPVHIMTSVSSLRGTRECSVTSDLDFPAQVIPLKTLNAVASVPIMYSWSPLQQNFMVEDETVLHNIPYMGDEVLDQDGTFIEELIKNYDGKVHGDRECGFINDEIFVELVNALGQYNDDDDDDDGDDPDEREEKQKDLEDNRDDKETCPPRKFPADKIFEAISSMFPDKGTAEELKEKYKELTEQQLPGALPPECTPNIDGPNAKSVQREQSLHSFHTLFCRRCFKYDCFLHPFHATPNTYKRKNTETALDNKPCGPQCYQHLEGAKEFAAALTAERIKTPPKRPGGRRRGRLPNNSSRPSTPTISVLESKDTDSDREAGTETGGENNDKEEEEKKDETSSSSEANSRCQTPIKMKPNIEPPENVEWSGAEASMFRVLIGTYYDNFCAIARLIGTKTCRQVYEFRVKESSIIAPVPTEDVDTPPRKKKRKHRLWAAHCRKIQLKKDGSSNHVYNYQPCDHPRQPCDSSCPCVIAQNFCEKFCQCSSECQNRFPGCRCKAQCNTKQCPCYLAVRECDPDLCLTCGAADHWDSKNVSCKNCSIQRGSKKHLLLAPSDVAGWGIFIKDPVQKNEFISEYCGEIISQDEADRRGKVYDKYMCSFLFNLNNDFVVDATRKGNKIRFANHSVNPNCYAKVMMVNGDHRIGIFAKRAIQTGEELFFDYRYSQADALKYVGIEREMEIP

Regarding `CCCc1cc(C)[nH]c(=O)c1CNC(=O)c1cc(-c2ccnc(N3CCN(C)CC3)c2)cc2c1cnn2C(C)C`, the log2FC in assay [1] is -0.49; in assay [2], 0.4; in assay [3], -0.42; in [4], 0.47; in assay [5] it was -0.53; in [6] it was 0.43. For the same compound, the log2FC in assay [7] is 1.02; in assay [8], -0.45; in assay [9], -0.72; in assay [10] it was -0.48; in [11], -0.48; in assay [12], -0.44. Besides, the log2FC in assay [13] is 0.39; in assay [14] it was -0.52.

On to `OC[C@H]1O[C@@H](n2cnc3cc(Cl)c(Cl)cc32)[C@H](O)[C@@H]1O`, for which the log2FC was -0.62 in assay [15]; -0.43 in assay [16]; -0.56 in [17]; -0.82 in assay [18]; -0.58 in assay [19]; -0.97 in assay [20]. The log2FC was -0.79 in [21]; 0.67 in assay [22]; 0.48 in assay [23]; -0.62 in [24]; -0.98 in assay [25]; -0.48 in assay [26].

The record behind these values is ChEMBL document CHEMBL5674883, “The Heterochromatin Landscape in Migrating Cells and the Importance of H3K27me3 for Associated Transcriptome Alterations” (Cells, 2018).
